Results collected from several papers.
Compare with care: the assays were run in different laboratories.
Target: 5-hydroxytryptamine receptor 1A (HTR1A, Homo sapiens, UniProt P08908)
Sequence (P08908 1-422, as in one of the studies): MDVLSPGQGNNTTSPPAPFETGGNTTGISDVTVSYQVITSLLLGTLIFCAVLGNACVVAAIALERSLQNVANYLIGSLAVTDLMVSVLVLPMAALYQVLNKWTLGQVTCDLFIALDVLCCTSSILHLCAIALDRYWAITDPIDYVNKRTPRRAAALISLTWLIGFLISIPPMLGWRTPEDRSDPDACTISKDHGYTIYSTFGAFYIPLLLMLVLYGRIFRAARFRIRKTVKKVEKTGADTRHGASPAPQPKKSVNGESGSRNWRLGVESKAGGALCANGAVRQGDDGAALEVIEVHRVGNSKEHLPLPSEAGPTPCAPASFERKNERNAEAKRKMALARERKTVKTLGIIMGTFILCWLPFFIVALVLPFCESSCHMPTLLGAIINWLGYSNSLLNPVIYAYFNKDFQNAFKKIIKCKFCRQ

CCCC[C@H](NC(=O)[C@H](C)c1c(C)[nH]c2ccc(O)cc12)c1ncc(-c2cc3ccccc3nc2OC)[nH]1  Ki (cell-free assay): 2080 nM
C[C@@H]1Cc2ccccc2N1C(=O)NCCCCN(C)[C@@H]1Cc2cccc3[nH]c(=O)n(c23)C1  Ki (ligand displacement, radioligand): 33.2 nM
CCOc1c(O)cc(Br)c2c1CN1CCc3cc(OCC(F)F)c(O)cc3[C@@H]1C2  Ki (cell-free assay, radioligand): 334 nM
O=C1c2ccccc2CCN1CCCCN1CCN(c2cccc(Cl)c2Cl)CC1  Ki (ligand displacement, radioligand): 1.5 nM
CN1CCCCC1CCN1c2ccccc2Sc2ccc([S+](C)[O-])cc21 (stereo not drawn)  IC50 (ligand displacement, radioligand): 33.1 nM
CCNC(=O)c1cc2c(N3CCOC[C@@H]3C)ccnc2[nH]1  Ki (cell-free assay, radioligand): > 10000 nM
COc1ccccc1N1CCN(CCCCOc2ccc3c(c2)NC(=O)CC3)CC1  Ki (ligand displacement, radioligand): 0.28 nM
CN(CCCCNC(=O)c1cc2ccccc2[nH]1)[C@@H]1Cc2cccc3[nH]c(=O)n(c23)C1  Ki (ligand displacement, radioligand): 127 nM
CCCCN1CCC(COC(=O)c2ccc(N)c(OCF)c2)CC1  Ki (cell-free assay, radioligand): > 10000 nM
